The array DNA melting data of Ke et al. (doi:10.1101/2024.01.08.574731)

Legend:
[1] = folding enthalpy; higher = less favourable; fluorescence melt of hairpins on a sequencing array, two-state fit; details: sodium 0.088 M
How it was run: (§1)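 Hairpins were imaged by Cy3 fluorescence on a sequenced MiSeq flow cell with annealed Cy3 and quencher oligos, in 50 mM Na-HEPES pH 8.0, 25 mM NaCl, in 2.5 °C steps up to 60 °C. Bootstrapped two-state fits of normalised signals gave melting temperature and folding enthalpy. Four replicates were combined by inverse variance, and fitted temperatures were raised by 9.35 °C to match UV melts.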

[2] = melting temperature; fluorescence melt of hairpins on a sequencing array, two-state fit, raised by 9.35 °C to match UV melts; details: sodium 0.088 M
How it was run: as §1

Sequence | folding enthalpy [1] [kcal/mol] | Tm [2] [°C]
GTGCTCGAAAGAGTGCAC ((((((....)))..))) | -24 | 48.7
GTGCTCGGAAACGAGCGC (.(((((....))))).) | -19.4 | 64.5
GTGCTCTCGAAAGAGCAC (((..(((....)))))) | -40.3 | 62.6
GTGCTGGGAAACCAACAC (((.(((....))).))) | -36.9 | 44
GTGCTGGGAAACCAGTAC ((.((((....)))).)) | -39.6 | 51.7
GTGCTTACGAAAGTACAC (((..(((....)))))) | -9.43 | 34
GTGCTTGGAAACAAGTAC ((.((((....)))).)) | -32.3 | 49.2
GTGGAAACGAAAGTTCAC (((..(((....)))))) | -19.5 | 33.7
GTGGAACGAAAGTTGCAC (((.(((....))).))) | -40.3 | 56.5
GTGGAAGCGAAAGCTCAC (((..(((....)))))) | -18.8 | 44.3
GTGGAAGGAAACTTCTAC ((.((((....)))).)) | -27.8 | 39.3
GTGGACGAAAGTCACCAC ((((((....)))..))) | -16.4 | 38
GTGGACGAAAGTCCCCAC ((((((....)))..))) | -8.05 | 37.2
GTGGACGAAAGTCGCAC ((((((....))).))) | -15.5 | 50.4
GTGGACGAAAGTCTGCAC ((((((....)))..))) | -15.7 | 40.6
GTGGACGGAAACACCCAC ((((..(....)..)))) | -12.2 | 30.4
GTGGAGCCGAAAGGCCAC (((..(((....)))))) | -13.7 | 50.5
GTGGCACCGAAAGGTCAC (((..(((....)))))) | -14.9 | 42.6
GTGGCAGGAAACTGTCAC (((.(((....))).))) | -41 | 54.3
GTGGCCGAAAGGCAGCAC ((((((....)))..))) | -14.1 | 46.3
GTGGCCTCGAAAGAGCAC (((..(((....)))))) | -14.7 | 37.4
GTGGCGGGAAACCGCTAC ((.((((....)))).)) | -19.3 | 58.3
GTGGCTCCGAAAGGACAC (((..(((....)))))) | -14.6 | 47.8

Sequence | folding enthalpy [1] [kcal/mol] | Tm [2] [°C]
GTGGCTGCGAAAGCACAC (((..(((....)))))) | -11.5 | 47.8
GTGGGAACGAAAGTTCAC (((..(((....)))))) | -34.3 | 54.9
GTGGGAGGAAACTCCTAC ((.((((....)))).)) | -25.1 | 46.8
GTGGGAGGAAACTCCTGC (..((((....))))..) | -17.4 | 37.8
GTGGGAGGAAACTTCCAC ((((.((....)).)))) | -41.1 | 49.2
GTGGGCGAAAGCCCGCAC ((((((....)))..))) | -10.2 | 58.6
GTGGGCGAAAGCCGCAC ((((((....))).))) | -13.8 | 55.4
GTGGGCGGAAACGCCTAC ((.((((....)))).)) | -16.3 | 56.5
GTGGGCGGAAACGCTCAC (((.(((....))).))) | -34.3 | 59.6
GTGGGCGGAAACGCTCGC (.(.(((....))).).) | -21.3 | 49.9
GTGGGGCGAAAGCCCAC (((.(((....)))))) | -12.8 | 62.6
GTGGGGCGAAAGCCTCAC (((.(((....))).))) | -30.2 | 67.6
GTGGGGGGAAACCCTCAC (((.(((....))).))) | -30.3 | 52.6
GTGGGGTCGAAAGACCAC (((..(((....)))))) | -19.2 | 63.1
GTGGTAGAAATACCAC ((((((....)))))) | -36.1 | 53.6
GTGGTAGGAAACCACCAC (((((.(....).))))) | -22.5 | 49.4
GTGGTAGGAAACTACCAC (((((((....))))))) | -54.9 | 61.2
GTGGTAGGAAACTACCGC (.(((((....))))).) | -32.5 | 52.5
GTGGTAGGAAACTACTAC ((.((((....)))).)) | -32.2 | 41.8
GTGGTAGGAAACTATCGC (.(.(((....))).).) | -18.1 | 31.1
GTGGTAGGAAACTGCCAC ((((.((....)).)))) | -50 | 54.1
GTGGTATCGAAAGATCAC (((..(((....)))))) | -23.8 | 33.3
GTGGTCCCGAAAGGGCAC (((..(((....)))))) | -14.8 | 42.5

Sequence | folding enthalpy [1] [kcal/mol] | Tm [2] [°C]
GTGGTCGAAAGACACAC ((((((....))).))) | -26.6 | 50.3
GTGGTCGAAAGACTCCAC ((((((....)))..))) | -13.7 | 38.9
GTGGTCGGAAACGGCCAC ((((.((....)).)))) | -33.7 | 63.5
GTGGTGCGAAAGCAACAC (((.(((....))).))) | -28.8 | 68.9
GTGGTGCGAAAGCACAC (((.(((....)))))) | -11.5 | 53.8
GTGGTGCGAAAGCATCAC (((.(((....))).))) | -30.4 | 67
GTGGTGGCGAAAGCCCAC (((..(((....)))))) | -14.8 | 53.5
GTGGTGGGAAACCATCGC (.(.(((....))).).) | -24.9 | 41.6
GTGGTGGGAAACCGCTAC ((.(.((....)).).)) | -19.3 | 46.7
GTGGTGGGAAACTACCAC (((((.(....).))))) | -43.4 | 52.6
GTGGTTCGAAAGAAGCAC (((.(((....))).))) | -41.7 | 60.1
GTGGTTGGAAACAGCCAC ((((.((....)).)))) | -44.1 | 52.4
GTGGTTGGAAACAGTCAC (((..((....))..))) | -19.4 | 31.2
GTGGTTGGAAACGACCAC (((((.(....).))))) | -41 | 54.7
GTGTAACGAAAGTTTCAC (((.(((....))).))) | -22.9 | 44.9
GTGTACGAAAGTAACAC ((((((....))).))) | -30 | 49.5
GTGTACGAAAGTAACCAC ((((((....)))..))) | -15 | 32
GTGTACGAAAGTAAGCAC ((((((....)))..))) | -21.3 | 33.4
GTGTACGAAAGTAATCAC ((((((....)))..))) | -18.3 | 30.2
GTGTACGAAAGTATCCAC ((((((....)))..))) | -18.3 | 26.4
GTGTACGGAAACATACAC (((((.(....).))))) | -26 | 36.1
GTGTACGGAAACGTATAC ((.((((....)))).)) | -29.1 | 46.6
GTGTACGGAAACGTATGC (..((((....))))..) | -26.7 | 39.5

Sequence | folding enthalpy [1] [kcal/mol] | Tm [2] [°C]
GTGTACGGAAACGTGTAC ((..(((....)))..)) | -20.4 | 35.2
GTGTAGGGAAACCCACAC ((((.((....)).)))) | -24.5 | 45.8
GTGTATCGAAAGATTCAC (((.(((....))).))) | -36.9 | 44.7
GTGTATGGAAACATGCAC (((.(((....))).))) | -33.9 | 48.9
GTGTCACGAAAGTGCAC (((.(((....)))))) | -26 | 53.5
GTGTCACGAAAGTGGCAC (((.(((....))).))) | -37.1 | 67.3
GTGTCAGAAATGACAC ((((((....)))))) | -35.9 | 56.4
GTGTCAGCGAAAGCTCAC (((..(((....)))))) | -15.3 | 39
GTGTCCCGAAAGGGCCAC (((.(((....))).))) | -23.8 | 56.4
GTGTCCGAAAGGACCAC ((((((....))).))) | -10.2 | 48.5
GTGTCCGAAAGGAGGCAC ((((((....)))..))) | -20.6 | 39.5
GTGTCCGAAAGGATACAC ((((((....)))..))) | -18.7 | 49
GTGTCCGAAAGGATCAC ((((((....))).))) | -25.2 | 51
GTGTCCGGAAACGGACGC (.(((((....))))).) | -14.6 | 62.5
GTGTCGGAAACGACAC ((((((....)))))) | -30.9 | 69.2
GTGTCGGGAAACCGATAC ((.((((....)))).)) | -28.6 | 52.1
GTGTCGGGAAACCGGCAC (((.(((....))).))) | -45.1 | 60.8
GTGTCGGGAAACTGACAC (((((.(....).))))) | -41.6 | 55
GTGTCTCGAAAGAGCAC (((.(((....)))))) | -33.4 | 52.2
GTGTCTGGAAACAGACAC (((((((....))))))) | -39.9 | 66.5
GTGTCTGGAAACAGGTAC ((..(((....)))..)) | -11.4 | 30.1
GTGTGACGAAAGTCGCAC (((.(((....))).))) | -42.5 | 65.9
